In paper PMC9178606 (ACS Omega, 2022):

How the values were obtained:
[1] = target: α-glucosidase (Saccharomyces cerevisiae, UniProt P53341); experiment: In vitro α-glucosidase inhibitory activity; type: biochemical, Saccharomyces cereviseae
[2] = system: LoVo cells; experiment: Cytotoxicity assay; type: cell-based; settings: Homo sapiens, 24 h; for viability at 200 µg/mL: read-out: % of Viable cells, LoVo cell line of CRC; for IC50: read-out: IC50 LoVo cell line of CRC
How it was run: (§1)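 Cells exposed 24 h at 37 °C in 5% CO2 to test compound (final 25, 50, 75, 100, 200, 400 μg/mL) in DMEM with 10% FBS. Lactate dehydrogenase released into supernatant measured by end-point assay, OD 550 nm. Viability expressed as percent of medium-only control; 0.1% Triton X-100 was the positive control. Single-point viability at 200 μg/mL, mean ± SD (n = 2). IC50 from viability-versus-concentration plot.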

[3] = target: cathepsin-B (Homo sapiens, UniProt P07858); experiment: Anti-proteases assay; type: biochemical
How it was run: (§2)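 Enzyme preincubated with test compound (5−75 μg/mL) for 15 min at 37 °C, then 1% casein substrate added for 30 min at 37 °C. Reaction stopped with 5% trichloroacetic acid and centrifuged (12,000 rpm, 15 min). Filtrate absorbance read at 280 nm. Percent inhibition taken against control; IC50 from standard curve. Protease inhibitor cocktail was the positive control.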

[4] = target: xanthine oxidoreductase (Bos taurus, UniProt P80457); experiment: In vitro xanthine oxidoreductase inhibitory activity; type: biochemical
[5] = target: T1, α-amylase (Homo sapiens, UniProt P04746); experiment: In vitro α-amylase inhibitory activity; type: biochemical
T1 sequence (P04746 16-511): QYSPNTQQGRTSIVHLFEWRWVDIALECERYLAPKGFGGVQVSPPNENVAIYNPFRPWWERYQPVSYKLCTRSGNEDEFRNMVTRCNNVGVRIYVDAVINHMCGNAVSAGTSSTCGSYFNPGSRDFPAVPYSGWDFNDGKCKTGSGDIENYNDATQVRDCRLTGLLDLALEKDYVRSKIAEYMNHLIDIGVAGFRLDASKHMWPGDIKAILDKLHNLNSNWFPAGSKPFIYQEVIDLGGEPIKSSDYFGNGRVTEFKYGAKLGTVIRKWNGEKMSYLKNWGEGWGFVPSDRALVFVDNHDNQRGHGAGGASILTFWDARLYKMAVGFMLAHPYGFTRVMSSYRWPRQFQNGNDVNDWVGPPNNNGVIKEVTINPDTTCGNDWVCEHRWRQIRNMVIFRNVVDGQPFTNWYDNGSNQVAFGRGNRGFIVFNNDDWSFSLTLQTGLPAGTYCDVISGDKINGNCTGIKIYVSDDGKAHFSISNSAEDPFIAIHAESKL
How it was run: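 Labtest amylase substrate (diluted 1:1 in water) added; first read at 620 nm after 8 min. Final read after another 5 min at 37 °C. Inhibition calculated from the change between initial and final absorbance relative to control; IC50 from standard curve.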

[6] = target: T2, hsPLA2-G-IIA (Homo sapiens, UniProt P14555); experiment: Anti-phospholipases colorimetric assay, hsPLA2-G-IIA; type: biochemical
T2 sequence (P14555 21-144): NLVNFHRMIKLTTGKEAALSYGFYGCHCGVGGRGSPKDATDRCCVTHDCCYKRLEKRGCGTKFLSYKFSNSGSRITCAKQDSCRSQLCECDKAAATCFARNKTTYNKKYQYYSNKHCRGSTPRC

[7] = target: T3, hsPLA2-G-V (Homo sapiens, UniProt P39877); experiment: Anti-phospholipases colorimetric assay, hsPLA2-G-V; type: biochemical
T3 sequence (P39877 21-138): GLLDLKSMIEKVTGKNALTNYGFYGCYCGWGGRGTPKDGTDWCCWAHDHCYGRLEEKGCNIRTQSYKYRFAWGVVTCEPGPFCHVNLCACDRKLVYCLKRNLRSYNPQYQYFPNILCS
How it was run: (§3)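 Test compound solutions (5−50 μg/mL) mixed with hsPLA2 solution (20 μg/mL, stock) and held 20 min at room temperature. Substrate added: 3.5 mM lecithin, 10 mM CaCl2, 3 mM sodium taurodeoxycholate, 100 mM NaCl, 0.055 mM phenol red, pH 7.6. Hydrolysis followed at 558 nm for 5 min. Percent inhibition taken against a no-compound control; IC50 from standard calibration curves.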

[8] = system: HCT-116 cells; experiment: Cytotoxicity assay; type: cell-based; settings: Homo sapiens, HCT-116, 24 h, read-out: IC50 HCT-116 cell line of CRC
How it was run: as §1

[9] = target: T4, trypsin (Bos taurus, UniProt P00760); experiment: Anti-proteases assay; type: biochemical
T4 sequence (P00760 24-246): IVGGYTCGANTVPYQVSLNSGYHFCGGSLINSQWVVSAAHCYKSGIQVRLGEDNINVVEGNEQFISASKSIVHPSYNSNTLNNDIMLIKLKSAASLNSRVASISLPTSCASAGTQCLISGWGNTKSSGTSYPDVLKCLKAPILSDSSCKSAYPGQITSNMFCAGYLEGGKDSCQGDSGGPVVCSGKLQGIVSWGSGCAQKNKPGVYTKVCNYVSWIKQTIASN
How it was run: as §2

[10] = target: thrombin (Homo sapiens, UniProt P00734); experiment: Anti-proteases assay; type: biochemical
[11] = target: T5, hsPLA2-G-X (Homo sapiens, UniProt O15496); experiment: Anti-phospholipases colorimetric assay, hsPLA2-G-X; type: biochemical
T5 sequence (O15496 43-165): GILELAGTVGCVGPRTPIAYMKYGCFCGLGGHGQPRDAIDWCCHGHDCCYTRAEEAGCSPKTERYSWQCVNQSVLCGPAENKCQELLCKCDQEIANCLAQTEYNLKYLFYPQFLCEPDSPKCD
How it was run: as §3

[12] = target: collagenase; experiment: Anti-proteases assay; type: biochemical; settings: mean of two determinations ± SD
How it was run: as §2

α-glucosidase, sequence (P53341 whole entry): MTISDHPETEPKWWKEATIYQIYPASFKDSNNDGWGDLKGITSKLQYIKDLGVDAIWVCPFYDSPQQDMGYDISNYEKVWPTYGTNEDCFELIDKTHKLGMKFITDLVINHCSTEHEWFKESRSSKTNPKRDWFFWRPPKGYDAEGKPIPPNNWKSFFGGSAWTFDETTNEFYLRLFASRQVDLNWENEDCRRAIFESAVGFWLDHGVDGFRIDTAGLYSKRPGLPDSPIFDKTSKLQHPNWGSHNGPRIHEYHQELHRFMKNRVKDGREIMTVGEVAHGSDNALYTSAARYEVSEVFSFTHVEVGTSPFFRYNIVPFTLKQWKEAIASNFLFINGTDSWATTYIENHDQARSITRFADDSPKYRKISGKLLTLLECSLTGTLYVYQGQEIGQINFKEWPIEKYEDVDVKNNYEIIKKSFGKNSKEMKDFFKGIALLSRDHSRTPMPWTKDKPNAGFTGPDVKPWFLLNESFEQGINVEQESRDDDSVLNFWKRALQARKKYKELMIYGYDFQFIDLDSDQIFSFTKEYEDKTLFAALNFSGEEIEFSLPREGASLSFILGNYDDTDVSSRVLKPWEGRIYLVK
xanthine oxidoreductase, sequence (P80457 2-1332 limits assumed): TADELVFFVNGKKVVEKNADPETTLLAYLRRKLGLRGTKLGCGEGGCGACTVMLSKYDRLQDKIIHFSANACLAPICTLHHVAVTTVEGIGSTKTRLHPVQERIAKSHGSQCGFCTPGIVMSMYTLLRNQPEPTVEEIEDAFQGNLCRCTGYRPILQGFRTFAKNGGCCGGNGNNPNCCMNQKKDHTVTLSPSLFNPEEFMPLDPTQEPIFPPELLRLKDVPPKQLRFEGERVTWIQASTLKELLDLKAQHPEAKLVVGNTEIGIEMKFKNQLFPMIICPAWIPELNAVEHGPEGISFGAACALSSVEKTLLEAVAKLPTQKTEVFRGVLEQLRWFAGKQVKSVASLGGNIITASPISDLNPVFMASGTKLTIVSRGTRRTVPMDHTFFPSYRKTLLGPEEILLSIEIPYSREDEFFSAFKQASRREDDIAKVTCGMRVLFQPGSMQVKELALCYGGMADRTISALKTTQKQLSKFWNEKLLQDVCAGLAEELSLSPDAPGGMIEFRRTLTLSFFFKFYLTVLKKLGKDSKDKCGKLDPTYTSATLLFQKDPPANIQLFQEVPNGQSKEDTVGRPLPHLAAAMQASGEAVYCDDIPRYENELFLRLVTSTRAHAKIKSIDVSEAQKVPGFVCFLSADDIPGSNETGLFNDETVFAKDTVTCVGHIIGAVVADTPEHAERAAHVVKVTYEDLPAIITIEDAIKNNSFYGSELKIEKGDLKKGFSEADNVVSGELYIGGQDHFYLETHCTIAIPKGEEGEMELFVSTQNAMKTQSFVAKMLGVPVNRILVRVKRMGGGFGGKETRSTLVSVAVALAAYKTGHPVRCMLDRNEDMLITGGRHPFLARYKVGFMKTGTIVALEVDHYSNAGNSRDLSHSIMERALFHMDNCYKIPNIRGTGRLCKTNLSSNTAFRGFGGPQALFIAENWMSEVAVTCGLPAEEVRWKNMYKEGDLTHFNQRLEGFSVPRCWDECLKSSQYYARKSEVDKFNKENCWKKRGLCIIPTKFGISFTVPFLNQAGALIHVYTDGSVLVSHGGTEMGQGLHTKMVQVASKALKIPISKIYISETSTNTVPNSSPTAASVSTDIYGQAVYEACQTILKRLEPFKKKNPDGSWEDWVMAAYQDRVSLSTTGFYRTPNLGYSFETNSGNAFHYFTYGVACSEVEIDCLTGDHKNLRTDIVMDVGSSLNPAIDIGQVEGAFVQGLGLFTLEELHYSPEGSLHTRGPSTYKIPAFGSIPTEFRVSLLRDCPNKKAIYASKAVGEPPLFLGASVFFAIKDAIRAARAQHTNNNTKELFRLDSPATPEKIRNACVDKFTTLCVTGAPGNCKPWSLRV

COc1ccc2cc(/C=N/n3c(C)nc4ccc(Br)cc4c3=O)ccc2c1 [Compound 3f, (E)-6-Bromo-3-[((6-methoxynaphthalen-2-yl)methylene)amino]-2-methylquinazolin-4(3H)-one]
IC50 [1]: 12.4 ± 0.83 µM
viability at 200 µg/mL [2]: 58 ± 4.24%
IC50 [3]: 132 µM
IC50 [4]: 7.34 ± 0.33 µM
IC50 [5]: 310 ± 10 µM

Cc1nc2ccccc2c(=O)n1NC(=O)CSc1nc2ccccc2c(=O)n1-c1ccccc1 [Compound 10, N-(2-Methyl-4-oxo-4H-quinazolin-3-yl)-2-(4-oxo-3-phenyl-3,4-dihydroquinazolin-2-ylsulfanyl)acetamide]
IC50 [6]: 13.8 ± 2.12 µM
viability at 200 µg/mL [2]: 22 ± 1.41%
IC50 [2]: 273 ± 9.04 µM
IC50 [7]: 14.7 ± 0.42 µM
IC50 [8]: 230 ± 9.04 µM

COc1cc(/C=N/n2c(C)nc3ccc(Br)cc3c2=O)ccc1OCc1ccc(Cl)cc1 [Compound 5, (E)-6-Bromo-3-{[4-(4-chlorobenzyloxy)-3-methoxybenzylidene]amino}-2-methyl-3H-quinazolin-4-one]
IC50 [1]: 13.7 ± 1.41 µM
IC50 [5]: 358 ± 4.95 µM

Cc1nc2ccc(Cl)cc2c(=O)n1NC1=NC(=O)CS1 [Compound 8, 6-Chloro-2-methyl-3-(4-oxo-4,5-dihydrothiazol-2-ylamino)-3H-quinazolin-4-one]
viability at 200 µg/mL [2]: 13.5 ± 0.71%
IC50 [2]: 319 ± 11.4 µM
IC50 [8]: 449 ± 11.5 µM
IC50 [9]: 1.78 µM
IC50 [10]: 0.729 µM

Cc1nc2ccc(Cl)cc2c(=O)n1NC(=O)CCl [Compound 7b, 2-Chloro-N-(6-chloro-2-methyl-4-oxo-4H-quinazolin-3-yl)acetamide]
IC50 [6]: 127 ± 2.12 µM
IC50 [3]: 31.5 µM

COc1cc(NCC(=O)Nn2c(C)nc3ccc(Cl)cc3c2=O)cc(OC)c1OC [Compound 12, N-(6-Chloro-2-methyl-4-oxo-4H-quinazolin-3-yl)-2-(3,4,5-trimethoxyphenylamino)acetamide]
IC50 [5]: 401 ± 6.36 µM

COc1cc(/C=N/n2c(C)nc3ccc(Br)cc3c2=O)ccc1O [Compound 3g, (E)-6-Bromo-3-[(4-hydroxy-3-methoxybenzylidene)amino]-2-methyl-3H-quinazolin-4-one]
IC50 [11]: 14.5 ± 0.92 µM
viability at 200 µg/mL [2]: 16.8 ± 0.35%
IC50 [2]: 206 ± 7.29 µM
IC50 [7]: 22.3 ± 0.92 µM
IC50 [8]: 285 ± 9.11 µM

Cc1nc2ccc(Br)cc2c(=O)n1/N=C/c1ccc(C(=O)O)cc1 [Compound 3b, (E)-4-[(6-Bromo-2-methyl-4-oxo-4H-quinazolin-3-ylimino)methyl]benzoic acid]
IC50 [5]: 264 ± 11 µM

COc1cc(/C=N/n2c(C)nc3ccc(C)cc3c2=O)cc([N+](=O)[O-])c1O [Compound 3d, (E)-3-[(4-Hydroxy-3-methoxy-5-nitrobenzylidene)amino]-2,6-dimethylquinazolin-4(3H)-one]
IC50 [11]: 21.4 ± 2.31 µM
viability at 200 µg/mL [2]: 90.5 ± 3.54%
mean IC50 against Collagenase [12]: 57.83 ± 2.69 mg/L
IC50 [5]: 375 ± 11.5 µM

O=c1c2ccccc2[nH]c(=S)n1-c1ccccc1 [Compound 9, 2-Mercapto-3-phenyl-3H-quinazolin-4-one]
IC50 [7]: 151 ± 2.12 µM

O=c1c(O)c(-c2ccc(O)c(O)c2)oc2cc(O)cc(O)c12 [Quercetin, quercetin, reference compound]
IC50 [5]: 407 ± 2.83 µM
